Most compounds without a hit are left out; they make up all but 4% or so of the library.
OX1R antag-1: antagonists of human orexin 1 receptor | actives 0.43% (n = 330,000) | inhibition, % at 5 µM | CHO/OX1R cells, Fluo-8 calcium fluorescence, orexin A;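 active = inhibition above its plate's threshold, mean inhibition of all tested compounds on the plate plus 3 SD, cut at about 37% in these data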;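 note: 0% = orexin A challenge wells and 100% = SB-334867-A antagonist wells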
Target sequence (O43613 whole entry, looked up): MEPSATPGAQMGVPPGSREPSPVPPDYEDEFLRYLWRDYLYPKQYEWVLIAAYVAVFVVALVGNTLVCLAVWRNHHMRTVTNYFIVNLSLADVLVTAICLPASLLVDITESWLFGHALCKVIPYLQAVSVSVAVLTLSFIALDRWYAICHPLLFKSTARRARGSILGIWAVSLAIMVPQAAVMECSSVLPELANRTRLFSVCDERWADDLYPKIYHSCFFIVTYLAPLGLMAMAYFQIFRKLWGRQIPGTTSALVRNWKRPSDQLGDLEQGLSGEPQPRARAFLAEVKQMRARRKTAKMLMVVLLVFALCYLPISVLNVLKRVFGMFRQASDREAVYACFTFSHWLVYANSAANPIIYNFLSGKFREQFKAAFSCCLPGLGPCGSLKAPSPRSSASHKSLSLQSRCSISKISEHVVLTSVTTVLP
TAAR1 antagonist: human TAAR1 antagonism | Q96RJ0 | CHO RD-HGA16 TAAR1, Fluo-8 calcium fluorescence, antagonist | inhibition, % at 3 µM | actives 1.5% (n = 360,000);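 active = inhibition above a per-plate cutoff, the mean inhibition of test compounds on that plate plus 3 SD, cut at about 49% in these data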;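 note: 0% = DMSO plus EC80 beta-PEA response and 100% = DMSO alone without agonist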
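Test system – hTAAR1-expressing CHO RD-HGA16 cells, Gα16-coupled · Also added – β-PEA at EC80 concentration, post-compound challenge · Compound – 3 µM, single point · Incubation – dye loading 75 min at 37 °C, then 30 min room temperature · Measured by – Fluo-8 intracellular calcium dye fluorescence, real-time kinetic reads · Benchmarks – vehicle and agonist controls · Replicates – singlicate, one well per test compound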
CHO parental Ca: counter-screen for OX1R antagonists: effect in parental CHO cells; parental CHO-K1, ATP-induced calcium, Fluo-8 fluorescence; inhibition, % at 5.6 µM; actives 0.63% (n = 330,000); AID 463079;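 active = inhibition above that plate's mean sample inhibition plus 3 SD, cut at about 26% in these data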;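 note: 0% = ATP-challenged DMSO wells and 100% = DMSO wells without ATP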
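Assay system: untransfected parental CHO cell line. Also added: ATP agonist challenge. Dosing: one dose, 5.6 µM nominal. Measured by: Fluo-8 fluorescence. Read-out: % inhibition. Benchmarks: ATP wells versus no-ATP DMSO wells. Repeats: no replicates.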
TAAR1 agonist: human TAAR1 agonism. activation, % at 3 µM. AID 624467. Q96RJ0. actives 0.99% (n = 360,000). CHO RD-HGA16 TAAR1, Fluo-8 calcium fluorescence; vehicle wells 0%, saturating PEA agonist 100%;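 active = activation above the mean activation of all test compounds in the run plus 3 SD, cut at about 38% in these data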
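Assay system: CHO-derived RD-HGA16 cells with stable Gα16 and human TAAR1; timing: 17-24 h seeding, 75 min 37 °C dye, 30 min RT; read-out: % activation from peak over basal fluorescence ratio, DMSO-to-PEA scaled; measured by: kinetic Fluo-8 calcium fluorescence; benchmarks: low control DMSO, high control PEA (EC100); doses: 3 µM single concentration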
OX1R antag-2: OX1R (human) antagonism; OX1R-expressing cells, FRET antagonist read-out; AID 485270; inhibition, % at 6.6 µM; actives 1.8% (n = 330,000); O43613; in the data active = inhibition mostly above about 38%, no sharp cut-off; inactive = mostly below about 40%;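 note: 0% = agonist challenge alone and 100% = reference antagonist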
Starred values were filed as active, the others as inactive; x = no result shown.

SMILES	OX1R antag-1	TAAR1 antagonist	CHO parental Ca	TAAR1 agonist	OX1R antag-2
O=c1[nH]cc(F)c(=O)n1C1OC(CO)C(O)C1O (stereo not given)	x	-6.6	x	2.5	x
COc1ccc(S(=O)(=O)Nc2ccc(O)c(Sc3ncn[nH]3)c2)cc1	3.4	-14.6	5.1	1.2	27.2
O=C(N/N=C/c1cc(Br)c(Br)o1)c1cc2ccccc2o1	-2.1	-4.6	15.3	1.5	62.5*
Cc1ccc(C2C(C#N)=C(N)SC(N)=C2C#N)cc1	x	48.0	x	49.9*	x
CC(C)(C)c1cc[n+](-c2[nH]c(=O)sc2/C=N/NC(=O)c2ccccc2[O-])cc1	6.8	4.0	25.1	3.9	56.5*
S=C1NC[C@H](Cc2ccccc2)N1CC1CCN(CCCC2CCCCC2)CC1	x	5.0	x	1.8	x
CC(=O)Nc1cccc(NC(=O)c2ccc3c(c2)CCN3S(=O)(=O)c2ccccc2)c1	-2.2	49.8*	-10.9	5.0	12.5
COc1cccc(NC(=O)CN(C)C(=O)CSc2nc3ccccc3s2)c1	9.0	-19.9	-7.1	1.9	53.7*
COc1ccccc1CC(=O)Nc1cccc(C(=O)Nc2nccs2)c1	-11.7	24.5	-15.6	7.0	49.0*
Nc1ccccc1C(=O)N/N=C1\C2CN3CCN(C2)CC1(c1ccccc1)C3	0.2	12.8	-5.0	-2.9	19.4
CC(=O)NCCc1nc2ccccc2n1CCOc1ccccc1	-13.1	-22.9	8.0	39.1*	9.3
CCc1ccc(CNC(=O)CCC(=O)n2ncc3cc(C)ccc32)cc1	-5.3	11.6	-1.4	46.6*	-0.7
COc1ccc(-c2cc(C(=O)OCC(=O)Nc3ccc4c(c3)OCO4)c3ccccc3n2)cc1	-7.5	38.8	-10.3	1.4	65.0*
Cc1ccc(-c2noc(-c3ccccc3C(=O)NCc3ccco3)n2)cc1	-32.4	28.9	-26.7	8.2	4.5
CCCCCCCNC(=O)C1(CC2CC(c3ccc(Cl)cc3)=NO2)CCN(C(=O)c2cc(OCC)c(OCC)c(OCC)c2)CC1 (stereo not given)	-27.5	-17.2	-26.5	-0.3	31.5
Cc1ccccc1C1CCCN(C(=O)c2cc(COc3c(F)cccc3F)on2)C1 (stereo not given)	-15.6	6.4	42.9*	1.1	10.9
COc1ccc(OC)c(-c2cc(C3CCN(c4cc(Cl)nc(N)n4)CC3)[nH]n2)c1	6.0	55.9*	1.5	22.8	25.3
NC(=O)c1ccsc1NC(=O)COC(=O)Cc1cccc2ccccc12	75.4*	73.3*	58.9*	34.5	38.9
COc1cccc(C(=O)N[C@H](C(=O)N2CCC[C@H]2C(=O)NC2CCCC2)C2CCCCC2)c1	x	-23.1	x	-0.8	x
Cc1ccc(C(=O)N2N=C(c3cccc(NS(C)(=O)=O)c3)CC2c2cccs2)cc1 (stereo not given)	-2.7	51.1*	10.5	11.5	2.7
CC1CCC(CN2C(Nc3ccccc3)=NC[C@@H]2Cc2ccccc2)CC1 (stereo not given in full)	-26.8	14.6	-9.2	44.3*	2.1
c1ccc(C[C@H]2CN=C(Nc3ccccc3)N2CC2CCCCC2)cc1	-19.5	1.3	-13.4	41.2*	5.2
Nc1ccc(-c2c3ccc(=O)cc-3oc3cc(O)ccc23)cc1C(=O)O	83.8*	67.8*	70.0*	211.6*	69.3*
CCC(C)n1c(OC)nc2c1c(=O)n(C)c(=O)n2C (stereo not given)	-16.3	-7.1	8.0	5.7	18.2
CC1CCc2nc3ccccc3c(C(=O)OCC(=O)NC3CCS(=O)(=O)C3)c2C1 (stereo not given)	-22.9	-11.3	-14.2	0.3	25.9
SMILES	OX1R antag-1	TAAR1 antagonist	CHO parental Ca	TAAR1 agonist	OX1R antag-2
CCCc1cc(C(=O)Nc2cccc3ccccc23)n(C)n1	-18.4	-6.4	-14.7	-0.8	1.3
CCOCc1c(C(=O)NCc2ccccc2CN2CCCC2)oc2ccccc12	-35.9	10.3	-16.1	-0.5	4.0
COc1ccc(C(=O)c2nccc3cc(OC)c(OC)cc23)cc1OC	-24.8	x	-6.3	x	69.0*
COc1ccc(-c2csc(NC(=O)c3cccc(N4C(=O)CCC4=O)c3)n2)cc1C	-13.0	48.9*	-12.8	12.4	42.1
O=[N+]([O-])c1ccc(Oc2ccc(S(=O)(=O)Nc3ccccc3)cc2)cc1	49.6*	x	19.7	x	26.4
COC(=O)[C@]1(Cc2ccccc2)N[C@H](CN(C)C(=O)c2ccc(C(C)(C)C)cc2)[C@@H]2C(=O)N(Cc3ccccc3)C(=O)[C@@H]21	-7.4	-13.6	-8.4	0.9	5.3
CN(C)CCOc1ccc(C(C)(C)c2ccccc2)cc1	-7.6	-14.6	-5.4	7.9	-2.2
Cc1cc(/C=C2/C(=N)N3C(=NC2=O)SN=C3S(C)(=O)=O)c(C)n1-c1ccccc1F	13.6	31.9	-3.5	-0.9	46.7*
COC(=O)c1cc(C(=O)OCC(=O)N2CCCCC2)cc([N+](=O)[O-])c1	2.3	-4.1	-6.5	-0.2	55.6*
Cc1ccc(S(=O)(=O)N(C)C)cc1NC(=S)N(C)C1CCN(C)CC1	-14.5	-2.9	-2.4	-0.6	-6.9
COc1ccc(S(=O)(=O)N2CCCCC2)cc1NC(=O)CN(Cc1ccco1)Cc1ccco1	26.4	63.9*	11.3	17.0	10.2
O=c1c2ccccc2nc(/C=C/c2ccc(Cl)cc2)n1CCO	-42.5	16.0	-17.6	1.8	27.6
Nc1ccn([C@@H]2O[C@H](C(=O)NCC(=O)N3CCOCC3)[C@@H](O)[C@H]2O)c(=O)n1	x	6.6	x	-0.1	x
COc1ccc(Cl)cc1NC(=O)CN(C)C(=O)c1sccc1-c1ccccc1	36.2	47.0	-1.6	5.8	38.7*
CC(C)(C)c1ccc(C(=O)Nc2ccccc2NC(=O)c2ccco2)cc1	-23.0	49.4*	-17.1	5.6	11.9
c1csc(CNCc2ccncc2)c1	0.5	-9.9	-1.9	0.1	20.4
Cn1c2ccccc2c(=O)c2c(=O)n(C3CCCCCC3)c(C3CCCCC3)nc21	x	1.1	x	37.8*	x
Nc1ccc(-c2nc3nc(N)nc(N)c3nc2-c2ccc(N)cc2)cc1	-8.3	-5.7	-1.6	-1.0	39.7*
CCCN1CCC(=NNc2ccc(S(=O)(=O)N3CCOCC3)cc2[N+](=O)[O-])CC1	-8.7	-5.4	-18.8	-0.4	71.2*
CC(NS(=O)(=O)c1cn(C)c(=O)n(C)c1=O)c1ccccc1 (stereo not given)	-12.6	-3.1	3.9	-0.1	5.1
O=C(Nc1ccc2ccccc2c1)c1ccccc1O	8.6	23.3	8.6	1.8	54.8*
CCCCCCCCN1C(=O)[C@@H](CC(=O)NCCCOCCCC)C[C@@]2(C(=O)OC)C1=C[C@H](C1CCCC1)O[C@@H]2C	x	-15.7	x	-1.9	x
CC(C)C(=O)Nc1ccc(N2CCOCC2)c(S(=O)(=O)Nc2ccccc2Cl)c1	-9.9	52.8*	-17.0	25.4	9.4
CCOc1cc(CNCCc2ccc(S(N)(=O)=O)cc2)ccc1OCc1ccccc1	6.2	14.6	12.8	16.4	4.1

Screening data deposited in PubChem by The Scripps Research Institute Molecular Screening Center.
